Experimental data gathered from unrelated publications.
Compare with care: the assays were run in different laboratories.

Compound	cell line	assay	conditions	endpoint	value
COc1cc(O)c2c(=O)c(OC)c(-c3ccc(O)cc3)oc2c1	RBL-2H3	degranulation, inhibitor	–	IC50	80400 nM
O=C(O)C(Cl)Cl	BCPAP	cell growth or viability, MTT	72 h	IC50	> 50000 nM
Cc1c2cnccc2c(C)c2c1c1ccccc1n2CCCCCCNCc1ccccc1	MDA-MB-468	cell growth or viability, MTT	–	IC50	720 nM
COc1ccc2c(c1)c(C(=O)C(=O)NCCc1c[nH]c3ccccc13)cn2Cc1ccc(Cl)cc1	C4-2	cell growth or viability, MTT	–	IC50	> 100000 nM
CC(C)[C@@H]1NC(=O)[C@H](C)OC(=O)[C@@H](C(C)C)NC(=O)[C@@H](C(C)C)OC(=O)[C@H](C(C)C)NC(=O)[C@H](C)OC(=O)[C@@H](C(C)C)NC(=O)[C@@H](C(C)C)OC(=O)[C@H](C(C)C)NC(=O)[C@H](C)OC(=O)[C@@H](C(C)C)NC(=O)[C@@H](C(C)C)OC1=O	C6	cell growth or viability, SRB	–	IC50	24 nM
c1ccc2c(NCCCCCCNc3c4ccccc4nc4ccccc34)c3ccccc3nc2c1	MDA-MB-468	cell growth or viability, MTT	–	IC50	96 nM
O=C(NCCc1c[nH]c2ccccc12)C(=O)c1cn(Cc2ccc(Cl)cc2)c2ccc(F)cc12	C4-2	cell growth or viability, MTT	–	IC50	> 100000 nM
Cn1cncc1[C@@](N)(c1ccc(Cl)cc1)c1ccc2c(c1)c(-c1cccc(Cl)c1)cc(=O)n2C	HN-6	cell growth or viability	72 h	IC50	2270 nM
COc1cccc2c1C(=O)c1c(O)c3c(c(O)c1C2=O)C[C@@](O)(C(=O)CO)C[C@@H]3O[C@H]1C[C@H](N)[C@H](O)[C@H](C)O1	C6	cell growth or viability, SRB	72 h	IC50	500 nM
CCn1cc(C(=O)C(=O)NCCc2c[nH]c3ccccc23)c2ccccc21	C4-2	cell growth or viability, MTT	–	IC50	> 100000 nM
c1ccc([C@@H]2C[C@H]2NC2CCNCC2)cc1	MV4-11	cell growth or viability, resazurin	96 h	EC50	0.48 nM
